According to ChEMBL document CHEMBL5678799 (Biochem J, 2009):
Calls of active or inactive are those of the source. The calls are words filed in the database; no cut-off is given here.

Legend:
[1] = target: T1, mTORC1 (Homo sapiens) (UniProt P42345+Q8N122+Q9BVC4); conditions: HEK293, dose 30.0 nM, time 30.0 min
[2] = target: Insulin receptor (Homo sapiens) (UniProt P06213); assay: (§1) Inhibition of recombinant human N-terminal His6-tagged IR (1001 to 1382 residues) expressed in baculovirus infected Sf21 cells assessed as remaining activity at 10 uM using KKSRGDYMTMQIG as substrate incubated for 30 mins in presence of [gamma-33P]ATP by filter binding method relative to control
Chain of Insulin receptor (Homo sapiens) (P06213 28-758 limits assumed): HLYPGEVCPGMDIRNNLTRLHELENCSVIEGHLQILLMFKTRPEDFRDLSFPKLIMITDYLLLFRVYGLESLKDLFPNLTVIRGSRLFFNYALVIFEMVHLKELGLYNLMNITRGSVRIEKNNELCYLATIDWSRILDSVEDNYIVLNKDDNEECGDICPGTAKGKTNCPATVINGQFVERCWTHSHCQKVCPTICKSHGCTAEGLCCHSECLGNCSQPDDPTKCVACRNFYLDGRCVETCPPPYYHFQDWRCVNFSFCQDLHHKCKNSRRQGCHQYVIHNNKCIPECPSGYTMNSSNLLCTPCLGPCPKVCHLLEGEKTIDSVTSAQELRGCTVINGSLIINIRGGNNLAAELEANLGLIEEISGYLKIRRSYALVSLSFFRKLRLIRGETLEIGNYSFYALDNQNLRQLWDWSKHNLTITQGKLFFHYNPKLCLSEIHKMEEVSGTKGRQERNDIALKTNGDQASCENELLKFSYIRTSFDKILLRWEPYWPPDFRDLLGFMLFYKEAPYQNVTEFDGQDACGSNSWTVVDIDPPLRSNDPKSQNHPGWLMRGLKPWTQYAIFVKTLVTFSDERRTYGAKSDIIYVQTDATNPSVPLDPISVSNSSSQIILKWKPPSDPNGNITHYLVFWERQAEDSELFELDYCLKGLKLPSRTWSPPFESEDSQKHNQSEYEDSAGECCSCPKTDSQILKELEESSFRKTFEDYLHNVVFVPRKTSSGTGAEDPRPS
Chain of Insulin receptor (Homo sapiens) (P06213 763-1382 limits assumed): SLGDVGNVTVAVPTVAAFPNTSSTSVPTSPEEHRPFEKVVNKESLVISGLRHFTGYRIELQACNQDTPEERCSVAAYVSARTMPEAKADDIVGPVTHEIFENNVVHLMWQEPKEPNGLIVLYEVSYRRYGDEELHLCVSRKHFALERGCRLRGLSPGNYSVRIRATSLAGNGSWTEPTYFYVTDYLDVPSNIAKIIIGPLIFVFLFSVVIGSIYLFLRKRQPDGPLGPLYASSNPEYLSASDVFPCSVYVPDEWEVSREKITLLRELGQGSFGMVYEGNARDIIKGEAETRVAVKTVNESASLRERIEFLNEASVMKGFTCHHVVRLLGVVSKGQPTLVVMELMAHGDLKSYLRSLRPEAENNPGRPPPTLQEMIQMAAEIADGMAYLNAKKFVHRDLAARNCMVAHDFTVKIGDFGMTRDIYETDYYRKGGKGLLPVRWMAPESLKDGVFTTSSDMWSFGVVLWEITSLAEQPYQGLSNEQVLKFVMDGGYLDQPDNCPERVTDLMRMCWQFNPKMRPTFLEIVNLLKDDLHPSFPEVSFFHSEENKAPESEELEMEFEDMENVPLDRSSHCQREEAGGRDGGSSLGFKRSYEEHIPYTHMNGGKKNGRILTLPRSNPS

[3] = target: Serine/threonine-protein kinase Chk1 (Homo sapiens) (UniProt O14757); assay: Inhibition of recombinant human N-terminal GST-tagged CHK1 (1 to 476 residues) expressed in baculovirus infected Sf21 cells assessed as remaining activity at 1 uM using CHKtide as substrate incubated for 30 mins in presence of [gamma-33P]ATP by filter binding method relative to control
Chain of Serine/threonine-protein kinase Chk1 (Homo sapiens) (O14757 whole entry, the tested form may be a part): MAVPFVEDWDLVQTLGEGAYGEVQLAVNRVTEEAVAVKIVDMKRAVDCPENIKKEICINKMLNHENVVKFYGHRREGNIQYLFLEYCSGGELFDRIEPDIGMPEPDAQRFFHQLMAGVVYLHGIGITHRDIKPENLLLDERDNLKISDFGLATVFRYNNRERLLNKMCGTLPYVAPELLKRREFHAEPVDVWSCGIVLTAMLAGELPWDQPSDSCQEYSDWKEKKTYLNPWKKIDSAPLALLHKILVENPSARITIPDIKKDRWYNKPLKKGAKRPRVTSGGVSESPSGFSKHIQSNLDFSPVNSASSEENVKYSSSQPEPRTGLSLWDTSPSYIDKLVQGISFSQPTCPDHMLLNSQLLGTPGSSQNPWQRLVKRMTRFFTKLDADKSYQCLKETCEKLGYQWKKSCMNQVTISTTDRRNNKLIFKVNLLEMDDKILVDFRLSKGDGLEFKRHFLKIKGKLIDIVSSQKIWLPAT
Outline: (§2)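 Robotic radiometric panel assay, 30 min at room temperature (21 °C), with 10 mM magnesium acetate. […] Compound at 1 or 10 µM. Residual activity expressed relative to compound-free control; triplicate average ± S.D.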

[4] = target: T2, mTORC2 (Homo sapiens) (UniProt P42345+Q6R327+Q9BVC4+Q9BPZ7); conditions: HEK293, dose 30-1000 nM, time 30.0 min
[5] = target: Tyrosine-protein kinase Lck (Homo sapiens) (UniProt P06239); assay: Inhibition of recombinant human N-terminal His6-tagged LCK (2 to 509 residues) expressed in baculovirus infected Sf21 cells assessed as remaining activity at 10 uM using KVEKIGEGTYGVVYK as substrate incubated for 30 mins in presence of [gamma-33P]ATP by filter binding method relative to control
Chain of Tyrosine-protein kinase Lck (Homo sapiens) (P06239 2-509 limits assumed): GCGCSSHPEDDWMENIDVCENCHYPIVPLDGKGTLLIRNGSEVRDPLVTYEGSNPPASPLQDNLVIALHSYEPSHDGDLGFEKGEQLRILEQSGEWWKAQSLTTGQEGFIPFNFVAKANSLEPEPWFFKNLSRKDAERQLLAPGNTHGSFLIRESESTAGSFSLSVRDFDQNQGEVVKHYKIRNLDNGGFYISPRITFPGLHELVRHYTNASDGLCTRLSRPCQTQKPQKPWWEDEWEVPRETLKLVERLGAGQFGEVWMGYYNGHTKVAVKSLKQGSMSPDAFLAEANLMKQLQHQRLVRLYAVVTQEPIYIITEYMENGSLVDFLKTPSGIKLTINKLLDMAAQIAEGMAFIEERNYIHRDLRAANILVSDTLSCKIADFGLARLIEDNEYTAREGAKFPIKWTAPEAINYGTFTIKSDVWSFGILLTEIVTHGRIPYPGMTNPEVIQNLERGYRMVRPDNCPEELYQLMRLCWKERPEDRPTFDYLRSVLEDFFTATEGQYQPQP
Outline: (§3)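 Assays ran 30 min at 21 °C, robotically and in the linear range. Remaining activity is given relative to incubations lacking compound, as the average of triplicate determinations ± S.D.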

[6] = system: MEF; assay: Inhibition of mTORC2 in MEF cells assessed as reduction in NDRG1 phosphorylation incubated ay 1 uM for 30 mins by immunoblot analysis; type: cell-based; conditions: Mus musculus
Outline: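 Cells (MEFs, wild-type or knockout, or HeLa) kept in 10% serum, then exposed 30 min to inhibitor or vehicle at the stated level. Washed twice in ice-cold PBS and lysed in Tris lysis buffer with CHAPS, phosphatase and protease inhibitors. Lysates cleared at 18000 g and immunoblotted with phospho-specific antibodies and ECL detection. Blots are representative of three experiments.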

[7] = target: T2, mTORC2 (Homo sapiens); conditions: HEK293, dose 30-1000 nM, time 30.0 min; remark: listed apart in the source
[8] = target: Calcium/calmodulin-dependent protein kinase kinase 2 (Homo sapiens) (UniProt Q96RR4); assay: Inhibition of recombinant human N-terminal GST-tagged CAMKKbeta (1 to 541 residues) expressed in Escherichia coli assessed as remaining activity at 1 uM using DGEFLRTSCGSPNYAARRR as substrate incubated for 30 mins in presence of [gamma-33P]ATP by filter binding method relative to control
Outline: as §2

[9] = target: T1, mTORC1 (Homo sapiens); conditions: HEK293, dose 300.0 nM, time 30.0 min
[10] = target: Inhibitor of nuclear factor kappa-B kinase subunit beta (Homo sapiens) (UniProt O14920); assay: as §1, with “IKKbeta (1” for “IR (1001”, “736” for “1382”, “LDDRHDSGLDSMKDEEY” for “KKSRGDYMTMQIG”
Chain of Inhibitor of nuclear factor kappa-B kinase subunit beta (Homo sapiens) (O14920 whole entry): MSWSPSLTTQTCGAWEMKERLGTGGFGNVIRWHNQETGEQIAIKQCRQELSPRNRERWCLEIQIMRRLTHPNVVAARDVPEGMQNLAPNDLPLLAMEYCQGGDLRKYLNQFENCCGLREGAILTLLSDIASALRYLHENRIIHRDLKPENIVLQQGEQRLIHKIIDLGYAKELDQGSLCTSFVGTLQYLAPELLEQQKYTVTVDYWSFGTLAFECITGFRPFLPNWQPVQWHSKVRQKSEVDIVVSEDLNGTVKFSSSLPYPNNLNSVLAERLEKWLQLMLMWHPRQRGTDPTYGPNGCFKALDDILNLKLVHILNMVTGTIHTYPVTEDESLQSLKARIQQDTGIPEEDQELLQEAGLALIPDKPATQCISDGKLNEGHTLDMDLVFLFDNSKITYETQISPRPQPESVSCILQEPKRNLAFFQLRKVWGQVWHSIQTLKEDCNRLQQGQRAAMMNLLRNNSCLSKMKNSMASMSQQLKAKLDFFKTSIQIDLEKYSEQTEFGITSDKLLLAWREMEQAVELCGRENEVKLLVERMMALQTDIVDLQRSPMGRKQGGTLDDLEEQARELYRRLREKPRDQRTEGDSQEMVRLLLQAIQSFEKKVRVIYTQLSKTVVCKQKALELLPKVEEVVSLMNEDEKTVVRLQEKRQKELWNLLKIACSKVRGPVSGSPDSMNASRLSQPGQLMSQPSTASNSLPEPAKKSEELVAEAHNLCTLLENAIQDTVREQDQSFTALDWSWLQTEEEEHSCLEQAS
Outline: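 Profiling-centre panel assay performed robotically at 21 °C for 30 min, linear with time and enzyme. […] Values are percent of compound-free control activity, the mean of triplicates ± S.D.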

[11] = target: Dual specificity tyrosine-phosphorylation-regulated kinase 2 (Homo sapiens) (UniProt Q92630); assay: Inhibition of recombinant human N-terminal GST-tagged DYRK2 (3 to 528 residues) expressed in Escherichia coli assessed as remaining activity at 10 uM using KKISGRLSPIMTEQ as substrate incubated for 30 mins in presence of [gamma-33P]ATP by filter binding method relative to control
Chain of Dual specificity tyrosine-phosphorylation-regulated kinase 2 (Homo sapiens) (Q92630 whole entry, the tested form may be a part): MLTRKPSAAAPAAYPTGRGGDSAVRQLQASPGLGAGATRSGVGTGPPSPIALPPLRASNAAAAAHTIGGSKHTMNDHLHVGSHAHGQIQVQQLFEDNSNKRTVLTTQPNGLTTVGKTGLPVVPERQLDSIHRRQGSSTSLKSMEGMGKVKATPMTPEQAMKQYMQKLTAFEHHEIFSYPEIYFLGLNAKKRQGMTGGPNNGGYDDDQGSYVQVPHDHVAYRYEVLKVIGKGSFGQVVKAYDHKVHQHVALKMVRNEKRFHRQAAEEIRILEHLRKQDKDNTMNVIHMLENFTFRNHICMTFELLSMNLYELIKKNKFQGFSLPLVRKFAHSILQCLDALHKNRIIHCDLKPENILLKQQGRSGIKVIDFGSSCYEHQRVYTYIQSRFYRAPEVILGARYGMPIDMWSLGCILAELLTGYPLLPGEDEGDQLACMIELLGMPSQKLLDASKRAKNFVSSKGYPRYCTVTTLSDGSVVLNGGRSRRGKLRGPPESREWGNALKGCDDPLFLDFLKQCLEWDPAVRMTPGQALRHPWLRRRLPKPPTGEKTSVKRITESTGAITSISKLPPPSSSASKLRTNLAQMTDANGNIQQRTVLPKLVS
Outline: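 Run robotically for 30 min at 21 °C under linear conditions. Compound at 1 or 10 µM. Percentage activity remaining versus control without compound, triplicate mean ± S.D.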

[12] = target: T2, mTORC2 (Homo sapiens); conditions: HEK293, dose 30-1000 nM, time 30.0 min; remark: listed apart in the source
[13] = target: MAP/microtubule affinity-regulating kinase 3 (Homo sapiens) (UniProt P27448); assay: Inhibition of recombinant human N-terminal His6-tagged MARK3 (2 to 729 residues) expressed in baculovirus infected Sf21 cells assessed as remaining activity at 1 uM using CHKtide as substrate incubated for 30 mins in presence of [gamma-33P]ATP by filter binding method relative to control
Chain of MAP/microtubule affinity-regulating kinase 3 (Homo sapiens) (P27448 whole entry, looked up, the tested form may be a part): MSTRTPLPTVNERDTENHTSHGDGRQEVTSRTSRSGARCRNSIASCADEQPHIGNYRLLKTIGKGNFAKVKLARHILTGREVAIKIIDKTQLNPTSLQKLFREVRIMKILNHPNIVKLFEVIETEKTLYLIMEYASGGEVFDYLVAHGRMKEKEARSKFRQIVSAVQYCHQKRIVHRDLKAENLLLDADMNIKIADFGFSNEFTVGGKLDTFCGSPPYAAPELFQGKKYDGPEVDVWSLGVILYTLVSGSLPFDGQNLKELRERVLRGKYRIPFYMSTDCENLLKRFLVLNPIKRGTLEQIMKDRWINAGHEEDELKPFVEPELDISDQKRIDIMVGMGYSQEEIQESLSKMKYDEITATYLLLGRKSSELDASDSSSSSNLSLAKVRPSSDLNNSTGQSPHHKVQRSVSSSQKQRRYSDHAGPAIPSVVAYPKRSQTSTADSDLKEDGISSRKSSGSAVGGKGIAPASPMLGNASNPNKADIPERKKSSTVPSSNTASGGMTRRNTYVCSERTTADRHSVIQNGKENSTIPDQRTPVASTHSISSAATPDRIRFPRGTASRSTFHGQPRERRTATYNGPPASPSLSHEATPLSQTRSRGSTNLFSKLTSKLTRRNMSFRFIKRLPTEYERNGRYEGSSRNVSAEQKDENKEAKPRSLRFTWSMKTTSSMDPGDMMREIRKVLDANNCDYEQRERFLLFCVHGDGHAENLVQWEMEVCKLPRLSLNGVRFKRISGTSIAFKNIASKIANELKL

[14] = target: Dual specificity tyrosine-phosphorylation-regulated kinase 3 (Homo sapiens) (UniProt O43781); assay: Inhibition of recombinant human N-terminal GST-tagged DYRK3 (1 to 588 residues) expressed in Escherichia coli assessed as remaining activity at 1 uM using KKISGRLSPIMTEQ as substrate incubated for 30 mins in presence of [gamma-33P]ATP by filter binding method relative to control
Chain of Dual specificity tyrosine-phosphorylation-regulated kinase 3 (Homo sapiens) (O43781 whole entry, the tested form may be a part): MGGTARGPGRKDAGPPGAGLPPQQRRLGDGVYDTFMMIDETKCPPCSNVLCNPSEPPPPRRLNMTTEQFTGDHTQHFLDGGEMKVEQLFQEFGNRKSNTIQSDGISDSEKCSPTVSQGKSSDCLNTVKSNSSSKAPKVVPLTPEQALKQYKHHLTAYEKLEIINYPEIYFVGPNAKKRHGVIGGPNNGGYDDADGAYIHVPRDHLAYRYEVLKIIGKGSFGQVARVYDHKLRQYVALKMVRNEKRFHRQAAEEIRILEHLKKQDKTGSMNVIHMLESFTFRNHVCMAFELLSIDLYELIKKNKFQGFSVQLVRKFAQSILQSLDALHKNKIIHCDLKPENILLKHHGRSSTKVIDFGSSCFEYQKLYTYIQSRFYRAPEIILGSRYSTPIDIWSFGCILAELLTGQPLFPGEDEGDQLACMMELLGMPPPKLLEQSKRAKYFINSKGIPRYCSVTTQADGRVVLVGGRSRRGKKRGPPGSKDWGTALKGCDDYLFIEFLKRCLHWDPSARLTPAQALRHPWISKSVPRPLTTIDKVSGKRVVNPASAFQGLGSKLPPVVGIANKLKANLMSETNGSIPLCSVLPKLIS
Outline: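 Radiometric kinase panel run robotically at 21 °C for 30 min, linear in time and enzyme. […] Activity expressed as percentage of control without inhibitor; triplicate determinations.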

[15] = as §1, with “PKBbeta S474D mutant (120” for “IR (1001”, “481” for “1382”, “crosstide peptide” for “KKSRGDYMTMQIG”; conditions: condition cancer, 0.5 h
Outline: as §3

[16] = target: T2, mTORC2 (Homo sapiens); conditions: HEK293, dose 30-1000 nM, time 30.0 min; remark: listed apart in the source
[17] = target: cAMP-dependent protein kinase catalytic subunit alpha (Homo sapiens) (UniProt P17612); assay: Inhibition of recombinant human N-terminal GST-tagged PKAalpha (2 to 351 residues) expressed in Escherichia coli assessed as remaining activity at 10 uM using Kemptide as substrate incubated for 30 mins in presence of [gamma-33P]ATP by filter binding method relative to control
Outline: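 Panel assays were run for 30 min at 21 °C, within the linear range for time and enzyme. […] Results are percent activity remaining relative to compound-free control, averaged from triplicate ± S.D.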

[18] = system: MEF; assay: Inhibition of mTORC2 in serum starved Rictor knockout MEF cells assessed as reduction IGF1-stimulated AKT phosphorylation at Thr308 residue at 100 to 1000 nM incubated for 20 mins by immunoblot analysis; type: cell-based; conditions: Mus musculus, dose 100-1000 nM
Outline: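 Serum withdrawn 16 h. Inhibitor or vehicle given 30 min before stimulation with 50 ng/ml IGF-1 for 20 min. Lysed in Tris lysis buffer and immunoblotted for Akt Thr308 phosphorylation with ECL detection. Applies to HEK-293 and to wild-type, Rictor, Sin1 or mLST8 knockout MEFs. Three independent experiments.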

COc1ccc(-c2ccc3c(N4CCOCC4)nc(N4C[C@@H](C)O[C@@H](C)C4)nc3n2)cc1CO [Ku-0063794]
inhibition [1]: 90%
Activity [2]: 67%
Activity [3]: 87%
inhibition [4]: Dose-Dependent Effect
Activity [5]: 104%
inhibition [6]: Active
inhibition [7]: Dose-Dependent Effect
Activity [8]: 108%
inhibition [9]: 90%
Activity [10]: 89%
Activity [11]: 96%
inhibition [12]: Dose-Dependent Effect
Activity [13]: 93%
Activity [14]: 88%
Activity [15]: 107%
inhibition [16]: Dose-Dependent Effect
Activity [17]: 85%
inhibition [18]: Active
